# Shown are actives, neighbours in structure and some others; about 6.6% of the full set was active somewhere.
# HER2 expr 66K: Her2 kinase expression inhibition | P04626 | SKBR-3 HER2 protein level, AlphaScreen, 18-24 h; active compounds read low | HER2 level % of control, % at 10 µM | 0.69% of 65,000 active | AID 645;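 active = HER2 level under 5% of the carrier-only control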;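 note: 100% = DMSO carrier and 0% = 500 nM PU-H71 HSP90 inhibitor; lower value means stronger loss of Her2 protein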
# JNK3 inh: JNK3 (human) kinase inhibition. purified JNK3 kinase activity, HTS. inhibition, % at 8 µM. 0.61% of 60,000 active. P53779. AID 746; in the data active = inhibition above about 17%;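 note: 0% = DMSO and 100% = reference inhibitor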
# M1 antag: blocks the rat M1 muscarinic receptor response to acetylcholine; CHO-M1 cells, Fluo-4 calcium, ACh EC80 antagonist mode; active compounds read low; P08482; B-score at 10 µM; 3.4% of 64,000 active; AID 628;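 active = calcium fluorescence response, raw or row-and-column corrected B-score, differing from the plate sample mean either way at a set confidence level, mostly lower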
# Target sequence (P08482 whole entry, looked up): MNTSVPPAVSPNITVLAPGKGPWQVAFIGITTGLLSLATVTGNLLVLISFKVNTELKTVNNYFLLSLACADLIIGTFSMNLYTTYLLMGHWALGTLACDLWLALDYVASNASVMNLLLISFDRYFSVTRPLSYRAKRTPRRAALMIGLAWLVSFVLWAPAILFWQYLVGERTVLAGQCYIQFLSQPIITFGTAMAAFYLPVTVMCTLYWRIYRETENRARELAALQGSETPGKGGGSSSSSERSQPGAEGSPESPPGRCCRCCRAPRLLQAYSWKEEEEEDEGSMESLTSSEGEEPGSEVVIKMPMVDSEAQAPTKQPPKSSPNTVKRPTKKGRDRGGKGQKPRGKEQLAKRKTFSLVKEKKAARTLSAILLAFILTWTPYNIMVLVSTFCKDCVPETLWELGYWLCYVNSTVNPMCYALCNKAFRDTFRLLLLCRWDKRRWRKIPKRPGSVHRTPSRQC
# HEK293 NFkB inh: lowers PMA/ionomycin-induced NF-kB signal in HEK293 cells; inhibition, % at 3 µM; HEK-293 NF-kB luciferase reporter, luminescence; 0.21% of 62,000 active;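 active = inhibition above the mean of all tested compounds plus 3 SD, cut at about 40% in these data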;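 note: 0% = stimulated DMSO wells and 100% = 10 µM reference inhibitor 5653914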
#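 Timing: 1 h pretreatment, 16 h stimulation, 37 °C; system: HEK-293 cells with stable firefly luciferase reporter driven by four HIV NF-kB elements; doses: 3 µM once, 0.30% DMSO; measured by: luciferase luminescence; control set: DMSO and 10 µM reference inhibitor; repeats: single test; reagent: PMA plus ionomycin mix as NF-kB-activating stimulus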
# BAP1 block: blocks human BAP1 ubiquitin-AMC hydrolysis; 0.48% of 72,000 active; Q92560; AID 436; recombinant BAP1, Ub-AMC hydrolysis fluorescence kinetic; active compounds read low; calls only at 20 µM;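 active = activity remaining at or below 50% of control, provided the compound also passes the data quality filters; inactive = the rest, including low values that fail the filters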;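 note: 100% = DMSO wells rate and 0% = substrate alone blank rate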
# M1 ag: activates the M1 muscarinic receptor. CHO-M1 cells, Fluo-4 calcium fluorescence, agonist mode; active compounds read high. B-score at 10 µM. AID 626. 3% of 64,000 active;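 active = fluorescence rise, raw or as B-score row- and column-corrected plate score, outside the 99.7% band of its plate's samples, either direction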
# M1 antag confirm: confirmation of rat M1 muscarinic receptor antagonists; shares compounds with M1 antag; CHO-M1 cells, Fluo-4 calcium, ACh EC80 antagonism; active compounds read low; calcium response (max-min fluorescence) at 10 µM; 43% of 1,700 active; AID 677;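 active = calcium response below the same-plate mean of wells given acetylcholine alone at its 80%-effect dose, minus 3 SD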;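 note: raw fluorescence intensity difference in arbitrary instrument units and not normalized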
# mGluR4 antag: acts on human mGluR4 in M1 antagonist selectivity test; shares compounds with M1 antag; 0.9% of 1,700 active; fluorescence response (max-min) at 10 µM; CHO-mGluR4 calcium flux, Fluo-4 fluorescence, glutamate EC80; active compounds read low;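 active = fluorescence response below the plate's average for near-maximal glutamate wells, less 3 SD of those wells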;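 note: raw unnormalized fluorescence span taken in the window right after glutamate addition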
# * marks the source's active call; other numbers are inactive results; i = inactive; · = not tested or not shown.
SMILES,HER2 expr 66K,JNK3 inh,M1 antag,HEK293 NFkB inh,BAP1 block,M1 ag,M1 antag confirm,mGluR4 antag
Oc1c(C(c2ccco2)N2CCN(C(c3ccccc3)c3ccccc3)CC2)sc2ncnn12 (configuration not stated),41,-2,-3.4*,15,i,-0.41,512*,267
O=c1c2[nH]c3ccccc3c2ncn1CCN1CCNCC1,65,5,-3.1*,5,i,0.2,719,230
CCCN(CCC)CCCNC(=O)c1ccc2c(c1)N(CC)C(=O)c1ccccc1S2=O (configuration not stated),114,0,-4.2*,13,i,-0.4,328*,202
[O-][n+]1c2ccc3nonc3c2nn1-c1ccccc1,·,·,·,·,i,·,·,·
C=CCn1c(=O)c(C(=O)Nc2ccccc2C(=O)OCC)c(O)c2ccccc21,17,-4,-2.5*,8,i,-0.16,623,247
CCc1cc2c3c(c(=O)oc2cc1OC)CCCC3,122,0,-1.8*,20,·,0.036,487,202
CC(C)CC(NC(=O)C1CCC(C)CC1)C(=O)Nc1ccccn1 (configuration not stated),55,·,-3.4*,17,·,0.014,518,188
CCC(C)N(CCNC(=O)CC1Oc2ccccc2NC1=O)C1CCCCC1 (configuration not stated),80,3,-11*,5,i,-0.093,61*,229
COCCCNC(=O)c1cc2c(=O)n3cccc(C)c3nc2n(C(C)C)c1=N,129,-3,-0.5,11,·,0.53,·,·
O=C(NC(=O)c1ccccc1)NC1(C(F)(F)F)OCCO1,·,1,-19*,-30,i,0.22,695,181
CCN1CCN(c2ccc(NC(=O)c3cccnc3)cc2Cl)CC1,104,-2,-3.6*,14,i,-0.86,460*,190
COCCNC(=O)CN1CCN(C(c2ccccc2)c2ccccc2)CC1,100,0,-1.2*,18,i,-0.85,569,250
CCN1CCN(c2cc(C)c3cc(NC(=O)c4ccncc4)ccc3n2)CC1,96,-4,-0.56,6,i,0.34,·,·
CC1CCN(CCCn2c(=S)[nH]c3ccccc3c2=O)CC1,102,-1,-0.47,21,i,0.043,·,·
Cc1cccc(NC(=O)c2ccccc2C(=O)O)n1,·,·,·,·,i,·,·,·
COC(=O)CSc1nc2sc3c(c2c(=O)n1-c1ccccc1)CCN(C)C3,63,-4,-2.6,17,i,-0.28,·,·
Cc1ccc(-c2nc(CSCC(=O)NCCCN3CCOCC3)c(C)o2)cc1,97,-6,1.3,11,i,1.2,·,·
CCN1C(=O)NC(c2ccccc2[N+](=O)[O-])C(C(=O)OCCc2ccccc2)=C1C (configuration not stated),·,·,·,·,i,·,·,·
O=c1c2ccccc2nnn1CSc1nnc(C2COc3ccccc3O2)n1-c1ccccc1 (configuration not stated),98,2,-2.4*,0,i,1.6,562,159*
Cc1ccc(S(=O)(=O)C(C#N)c2nc3ccccc3nc2N2CCCC2)cc1 (configuration not stated),99,-12,0.046,-4,·,5,·,·
CCOc1ccccc1NC(=O)c1cc(CC(C)C)oc1C,103,10,-2.4*,10,i,-0.29,650,241
COc1ccc(C(=O)CSc2nnc(COc3ccc(C#N)cc3)n2-c2ccccc2)cc1,94,4,0.24,10,i,-0.25,·,·
NC1=NC(c2ccc(F)cc2)n2c(nc3ccccc32)N1 (configuration not stated),86,1,0.97,4,i,0.84,·,·
Cc1ccc(C)c(NC(=O)c2ccc(S(=O)(=O)N3CCc4ccccc4C3)cc2)c1,·,·,·,·,i,·,·,·
Cc1ccc(Cn2c(C(=O)NCCCN3CCOCC3)cc3sccc32)cc1,95,7,-3.2*,8,i,-0.57,510*,267
SMILES,HER2 expr 66K,JNK3 inh,M1 antag,HEK293 NFkB inh,BAP1 block,M1 ag,M1 antag confirm,mGluR4 antag
CCOC(=O)C1=C(C)NC(C)=C(C(=O)OCC)C1c1ccccc1Cl,·,·,·,·,i,·,·,·
Cc1ccc(C=Nc2cccc3ccccc23)cc1,·,·,·,·,i,·,·,·
O=c1c2ccccc2c(=O)c2c1c(NCc1ccccc1)cc1oc3ccccc3[nH]c12,·,·,·,·,i,·,·,·
O=C(Nc1ccc2c(c1)OCO2)C(c1ccccc1)N1CCCCC1 (configuration not stated),95,8,-3.4*,10,i,-0.63,501*,205
Cc1cc2nnc(SC3CCOC3=O)n2c2ccccc12 (configuration not stated),115,·,0.39,11,i,0.0075,·,·
N#Cc1cc(N2CCOCC2)cc2ccccc12,·,·,·,·,i,·,·,·
Cc1ccc(C23CC4CC(CC(C4)C2)C3)cc1NC(=O)c1ccccc1,·,·,·,·,i,·,·,·
CCSc1nc2c(c(=O)n(C)c(=O)n2C)n1Cc1ccc(Cl)cc1,101,-2,-3.7*,24,i,0.44,410,225
CC(C)OC(=O)CCCCCN1C(=O)CSC1=S,33,-4,-0.28,14,i,1,·,·
CC(NC(=O)C12CC3CC(CC(C3)C1)C2)C12CC3CC(CC(C3)C1)C2 (configuration not stated),·,·,·,·,i,·,·,·
CCOC(=O)c1cnc(-c2ccccc2)nc1N,82,2,-2.2*,-19,i,-1.7,714,230
CCOC(=O)Nc1ccc2c(c1)N(C(=O)OC)c1ccccc1CC2,52,8,0.12,17,i,-1,·,·
COc1ccc(-c2nc(-c3ccc(Br)o3)no2)cc1OC,75,8,0.24,2,i,0.015,·,·
O=C1C2C3CCCC3=C3CCCC3C2C(=O)N1c1ccccc1 (configuration not stated),109,-4,-3.2*,12,i,-0.15,321*,195
Cc1nc(NC2=NCN(CC3CCCO3)CN2)nc2ccccc12 (configuration not stated),103,1,-8.9*,13,i,-0.2,108*,209
Cc1c(C(=O)OCC(C)(C)CN(C)C)oc2ccccc12,88,2,-5*,19,i,-0.25,182*,233
CCOC(=O)c1[nH]c2ccc(OC)cc2c1NC(=O)CCN1CCc2ccccc2C1,96,-2,-3.1*,·,i,1.4,418*,183
C=CCn1c(C)cc(C(=O)CSc2nnc(Cc3ccccc3)o2)c1C,82,·,-0.14,2,·,0.18,·,·
CCCCn1c(=O)n(CC(O)c2ccccc2)c(=O)c2c1ncn2C1CCCC1 (configuration not stated),96,-9,-3.8*,15,i,-0.17,450,199
Cc1ccc(-c2nnn(CC(=O)N3CCN(c4ccccc4)CC3)n2)o1,92,-2,-4.2*,11,i,-0.2,641,237
O=S(=O)(c1ccccc1)N1CCN(C2CCN(Cc3ccccc3)CC2)CC1,92,0,-7.5*,14,i,0.45,244*,172
CCC(=O)N1c2ccc(S(=O)(=O)CCC(=O)NC3CCCC3)cc2CC1C (configuration not stated),148,4,0.042,-7,i,-0.23,·,·
COc1ccc(C)cc1S(=O)(=O)N1CCCCC1,108,-7,-0.1,11,i,-0.37,·,·
Cc1ccc(NC(=O)C2C3C=CC(O3)C2C(=O)O)c(Br)c1 (configuration not stated),·,·,·,·,i,·,·,·

# Screens as filed in PubChem BioAssay.
